Experimental data from ChEMBL document CHEMBL1687785, “ampG gene of Pseudomonas aeruginosa and its role in β-lactamase expression” (2010).
In brackets after ≈: the same amount, converted by molar mass.

Key:
Type in all cases: functional
Pseudomonas aeruginosa [1] = test: Antimicrobial activity against Pseudomonas aeruginosa isolate 9 obtained from cystic fibrosis patients after 16 to 20 hrs by broth microdilution method
How it was run: (§1)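 CLSI broth microdilution in Mueller-Hinton broth, serial 2-fold antibiotic dilutions. Inoculum about 10^4 cells per well, taken from starter cultures grown to OD600 0.5. MIC was the lowest antibiotic concentration preventing growth after 16 to 20 h at 37°C. Each MIC was determined in triplicate.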

Pseudomonas aeruginosa [2] = test: Antimicrobial activity against ampG deficient Pseudomonas aeruginosa PAK harboring pZY0901 conferring resistance to gentamycin after 16 to 20 hrs by broth microdilution method in presence of 120 uM carbonyl cyanide m-chlorophenyl-hydrazone
How it was run: (§2)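 CLSI broth microdilution in Mueller-Hinton broth with serial antibiotic dilutions. CCCP was added from a 10 mM DMSO stock to 120 μM final, then the bacterial culture was added as inoculum (about 10^4 cells from OD600 0.5 starter cultures). MIC was the lowest concentration preventing growth after 16 to 20 h at 37°C, run in triplicate.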

Pseudomonas aeruginosa [3] = test: Antimicrobial activity against Pseudomonas aeruginosa isolate 11 obtained from cystic fibrosis patients after 16 to 20 hrs by broth microdilution method in presence of 120 uM carbonyl cyanide m-chlorophenyl-hydrazone
How it was run: (§3)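 CLSI broth microdilution in Mueller-Hinton broth with CCCP added from a 10 mM DMSO stock to 120 μM final, alongside 2-fold serial antibiotic dilutions. Inoculum from starter cultures grown to OD600 0.5. MIC is the lowest concentration preventing growth after 16-20 h at 37°C. Triplicate.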

Pseudomonas aeruginosa [4] = test: Antimicrobial activity against ampD, […], ampDh2 deficient Pseudomonas aeruginosa PAO1 after 16 to 20 hrs by broth microdilution method; how it was run: as §1
Pseudomonas aeruginosa [5] = test: Antimicrobial activity against ampD, ampDh2, ampDh3 and ampG deficient Pseudomonas aeruginosa PAO1 after 16 to 20 hrs by broth microdilution method in presence of 120 uM carbonyl cyanide m-chlorophenyl-hydrazone; how it was run: as §2
Pseudomonas aeruginosa [6] = test: Antimicrobial activity against ampD, ampDh2, ampDh3 and ampGh1 deficient Pseudomonas aeruginosa PAO1 after 16 to 20 hrs by broth microdilution method; how it was run: as §1
Escherichia coli = test: Antimicrobial activity against tetracycline resistant Escherichia coli SNO301-1 harboring pEC1C carrying ampC, ampR from Enterobacter cloacae after 16 to 20 hrs by broth microdilution method
How it was run: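 CLSI broth microdilution: serial 2-fold β-lactam dilutions in Mueller-Hinton broth, inoculum about 10^4 cells from starter cultures at OD600 0.5; MIC read as lowest concentration preventing growth after 16 to 20 h at 37°C; triplicate determinations.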

Pseudomonas aeruginosa [7] = test: Antimicrobial activity against Pseudomonas aeruginosa isolate 1 obtained from cystic fibrosis patients after 16 to 20 hrs by broth microdilution method in presence of 120 uM carbonyl cyanide m-chlorophenyl-hydrazone; how it was run: as §3
Pseudomonas aeruginosa [8] = test: Antimicrobial activity against Pseudomonas aeruginosa isolate 3 obtained from cystic fibrosis patients after 16 to 20 hrs by broth microdilution method; how it was run: as §1
Pseudomonas aeruginosa [9] = test: Antimicrobial activity against Pseudomonas aeruginosa isolate 4 obtained from cystic fibrosis patients after 16 to 20 hrs by broth microdilution method; how it was run: as §1
Pseudomonas aeruginosa [10] = test: Antimicrobial activity against ampD, ampDh2, ampDh3 and ampG deficient Pseudomonas aeruginosa PAO1 harboring pUCP24 conferring resistance to gentamycin after 16 to 20 hrs by broth microdilution method in presence of 120 uM carbonyl cyanide m-chlorophenyl-hydrazone; how it was run: as §2
Pseudomonas aeruginosa [11] = test: Antimicrobial activity against ampG deficient Pseudomonas aeruginosa PAO1 after 16 to 20 hrs by broth microdilution method; how it was run: as §1
Pseudomonas aeruginosa [12] = test: Antimicrobial activity against ampG deficient Pseudomonas aeruginosa PAK harboring pUCP24 conferring resistance to gentamycin after 16 to 20 hrs by broth microdilution method; how it was run: as §1
Pseudomonas aeruginosa [13] = test: Antimicrobial activity against Pseudomonas aeruginosa isolate 4 obtained from cystic fibrosis patients after 16 to 20 hrs by broth microdilution method in presence of 120 uM carbonyl cyanide m-chlorophenyl-hydrazone; how it was run: as §2
Pseudomonas aeruginosa [14] = test: Antimicrobial activity against Pseudomonas aeruginosa isolate 9 obtained from cystic fibrosis patients after 16 to 20 hrs by broth microdilution method in presence of 120 uM carbonyl cyanide m-chlorophenyl-hydrazone; how it was run: as §2
Pseudomonas aeruginosa [15] = test: Antimicrobial activity against ampG, ampGh1 deficient Pseudomonas aeruginosa PAO1 after 16 to 20 hrs by broth microdilution method in presence of 120 uM carbonyl cyanide m-chlorophenyl-hydrazone; how it was run: as §2
Pseudomonas aeruginosa [16] = test: Antimicrobial activity against ampG deficient Pseudomonas aeruginosa PAO1 harboring pUCP24 conferring resistance to gentamycin after 16 to 20 hrs by broth microdilution method; how it was run: as §1
Pseudomonas aeruginosa [17] = test: Antimicrobial activity against Pseudomonas aeruginosa isolate 12 obtained from cystic fibrosis patients after 16 to 20 hrs by broth microdilution method
How it was run: (§4)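 CLSI broth microdilution: 2-fold serial antibiotic dilutions in Mueller-Hinton broth, inoculated with about 10^4 cells per 100 μl from starter cultures grown to OD600 0.5. MIC is the lowest concentration preventing growth after 16-20 h at 37°C. Triplicate.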

Pseudomonas aeruginosa [18] = test: Antimicrobial activity against ampD, ampDh2, ampDh3 and ampG deficient Pseudomonas aeruginosa PAO1 harboring pUCP24 conferring resistance to gentamycin after 16 to 20 hrs by broth microdilution method; how it was run: as §1
Pseudomonas aeruginosa [19] = test: Antimicrobial activity against ampG deficient Pseudomonas aeruginosa PAK after 16 to 20 hrs by broth microdilution method in presence of 120 uM carbonyl cyanide m-chlorophenyl-hydrazone; how it was run: as §2
Pseudomonas aeruginosa [20] = test: Antimicrobial activity against Pseudomonas aeruginosa isolate 8 obtained from cystic fibrosis patients after 16 to 20 hrs by broth microdilution method in presence of 120 uM carbonyl cyanide m-chlorophenyl-hydrazone; how it was run: as §2
Pseudomonas aeruginosa [21] = test: Antimicrobial activity against Pseudomonas aeruginosa isolate 7 obtained from cystic fibrosis patients after 16 to 20 hrs by broth microdilution method; how it was run: as §1
Pseudomonas aeruginosa [22] = test: Antimicrobial activity against ampD, ampDh2, ampDh3 and ampG deficient Pseudomonas aeruginosa PAO1 harboring pZY0901 conferring resistance to gentamycin after 16 to 20 hrs by broth microdilution method; how it was run: as §1
Pseudomonas aeruginosa [23] = test: Antimicrobial activity against ampD, ampDh2, ampDh3 and ampGh1 deficient Pseudomonas aeruginosa PAO1 after 16 to 20 hrs by broth microdilution method in presence of 120 uM carbonyl cyanide m-chlorophenyl-hydrazone; how it was run: as §2
Pseudomonas aeruginosa [24] = test: Antimicrobial activity against Pseudomonas aeruginosa isolate 15 obtained from cystic fibrosis patients after 16 to 20 hrs by broth microdilution method; how it was run: as §4
Pseudomonas aeruginosa [25] = test: Antimicrobial activity against Pseudomonas aeruginosa isolate 18 obtained from cystic fibrosis patients after 16 to 20 hrs by broth microdilution method in presence of 120 uM carbonyl cyanide m-chlorophenyl-hydrazone; how it was run: as §2
Pseudomonas aeruginosa [26] = test: Antimicrobial activity against Pseudomonas aeruginosa isolate 6 obtained from cystic fibrosis patients after 16 to 20 hrs by broth microdilution method; how it was run: as §1
Pseudomonas aeruginosa [27] = test: Antimicrobial activity against Pseudomonas aeruginosa PAO1 after 16 to 20 hrs by broth microdilution method; how it was run: as §4
Pseudomonas aeruginosa [28] = test: Antimicrobial activity against Pseudomonas aeruginosa isolate 16 obtained from cystic fibrosis patients after 16 to 20 hrs by broth microdilution method; how it was run: as §4
Pseudomonas aeruginosa [29] = test: Antimicrobial activity against Pseudomonas aeruginosa isolate 16 obtained from cystic fibrosis patients after 16 to 20 hrs by broth microdilution method in presence of 120 uM carbonyl cyanide m-chlorophenyl-hydrazone; how it was run: as §3

With `CC1(C)S[C@@H]2[C@H](NC(=O)[C@H](N)c3ccccc3)C(=O)N2[C@H]1C(=O)O` [AMPICILLIN] the MIC (Pseudomonas aeruginosa [1]) was 512 µg/mL (≈ 1470 µM), the MIC (Pseudomonas aeruginosa [2]) was 32 µg/mL and the MIC (Pseudomonas aeruginosa [3]) was 8 µg/mL. The MIC (Pseudomonas aeruginosa [4]) was 1020 µg/mL (≈ 2930 µM), the MIC (Pseudomonas aeruginosa [5]) was 16 µg/mL and the MIC (Pseudomonas aeruginosa [6]) was 1020 µg/mL (≈ 2930 µM). For the same molecule, the MIC (Escherichia coli) was 16 µg/mL (≈ 45.8 µM), the MIC (Pseudomonas aeruginosa [7]) was 512 µg/mL and the MIC (Pseudomonas aeruginosa [8]) was 64 µg/mL (≈ 183 µM). It also gave an MIC (Pseudomonas aeruginosa [9]) of 512 µg/mL (≈ 1470 µM), an MIC (Pseudomonas aeruginosa [10]) of 16 µg/mL and an MIC (Pseudomonas aeruginosa [11]) of 32 µg/mL (≈ 91.6 µM). It also gave an MIC (Pseudomonas aeruginosa [12]) of 32 µg/mL (≈ 91.6 µM), an MIC (Pseudomonas aeruginosa [13]) of 512 µg/mL and an MIC (Pseudomonas aeruginosa [14]) of 8 µg/mL. For the same molecule, the MIC (Pseudomonas aeruginosa [15]) was 32 µg/mL, the MIC (Pseudomonas aeruginosa [16]) was 32 µg/mL (≈ 91.6 µM) and the MIC (Pseudomonas aeruginosa [17]) was > 1020 µg/mL. For the same molecule, the MIC (Pseudomonas aeruginosa [18]) was 16 µg/mL (≈ 45.8 µM), the MIC (Pseudomonas aeruginosa [19]) was 32 µg/mL and the MIC (Pseudomonas aeruginosa [20]) was 8 µg/mL. The MIC (Pseudomonas aeruginosa [21]) was 256 µg/mL (≈ 733 µM), the MIC (Pseudomonas aeruginosa [22]) was 1020 µg/mL (≈ 2930 µM) and the MIC (Pseudomonas aeruginosa [23]) was 64 µg/mL. The MIC (Pseudomonas aeruginosa [24]) was > 1020 µg/mL, the MIC (Pseudomonas aeruginosa [25]) was 256 µg/mL and the MIC (Pseudomonas aeruginosa [26]) was > 1020 µg/mL. The MIC (Pseudomonas aeruginosa [27]) was 256 µg/mL (≈ 733 µM), the MIC (Pseudomonas aeruginosa [28]) was 16 µg/mL (≈ 45.8 µM) and the MIC (Pseudomonas aeruginosa [29]) was 8 µg/mL.
